Screens (PubChem BioAssay)
Bfl-1 A1 inh = caspase 3/7 activation in MEF A1-2A-BIM cells, primary screen, A1 inhibitor project, cell-based, luminescence, HTS; hit rate 0.066% among 330,000; caspase activation, % (test concentration not listed); AID 2462, 2010; Caspase-Glo 3/7 luminescence, 3 h; percent of clofoctol response, vehicle zero;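 active means over half of replicate activation scores above 10%, or exactly half above 10 with the replicate mean above 10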
MC4R ag barr = MC4R agonists recruiting beta-arrestin, primary screen, cell-based, luminescence, agonist arm of biased-ligand search. Melanocortin receptor 4 (Homo sapiens), P32245. U2OS MC4R beta-arrestin complementation; percent of melanotan II response, DMSO zero. activation, % at 8.9 µM. hit rate 0.98% among 360,000. AID 540308, 2011;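 active means activation above a per-plate cutoff, the mean activation of sample wells on that plate plus 3 SD, cut at about 8% in these data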
Target sequence (P32245 whole entry, looked up): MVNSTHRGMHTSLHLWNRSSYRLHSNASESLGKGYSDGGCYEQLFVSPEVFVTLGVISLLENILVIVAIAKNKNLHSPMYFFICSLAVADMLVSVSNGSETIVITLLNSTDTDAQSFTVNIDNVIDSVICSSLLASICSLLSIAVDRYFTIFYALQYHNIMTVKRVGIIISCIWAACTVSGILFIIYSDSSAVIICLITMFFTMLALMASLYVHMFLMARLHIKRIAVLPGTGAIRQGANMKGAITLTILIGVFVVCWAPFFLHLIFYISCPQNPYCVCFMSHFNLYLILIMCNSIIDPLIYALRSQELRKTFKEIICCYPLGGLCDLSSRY
CHOP UPR activ = activators of apoptotic CHOP UPR arm, primary screen, cell-based, CHO-CHOP luciferase reporter, luminescence, uHTS; UPR activation; percent of tunicamycin response over DMSO baseline; activation, % at 10 µM; hit rate 0.34% among 330,000;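 active means at 10 µM dose, activation of 40% or more, normalized to positive control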;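 further: 100% = tunicamycin at 10 µg/mL and 0% = DMSO alone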
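System: CHO-CHOP luciferase reporter cell line | Buffer or medium: F12 medium containing 10% fetal bovine serum | Doses: One dose, 10 µM in 0.5% DMSO | Times: 6 h compound exposure at 37 °C after overnight seeding | Signal: Luciferase luminescence | Read-out: % activation vs tunicamycin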
XBP1 UPR activ = activators of adaptive XBP1 UPR arm, primary screen, cell-based, CHO-XBP1 luciferase reporter, luminescence, uHTS; activation, % at 20 µM; IRE1-XBP1 UPR activation; percent of tunicamycin response, DMSO as zero; AID 463104, 2010; hit rate 0.33% among 330,000;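 active means versus positive control, 20 µM dose yields 30% or more activation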;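 further: 100% = tunicamycin at 10 µg/mL and 0% = DMSO only wells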
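Signal: luciferase luminescence; Assay system: CHO-XBP1 luciferase reporter cells; Amount: one thousand reporter cells per well; Dosing: 20 µM single concentration, DMSO 1%; Benchmarks: high control tunicamycin 10 µg/mL final, low control DMSO vehicle only; Schedule: 6 h compound exposure at 37 °C, 5% CO2; Evaluation: percent activation relative to tunicamycin reference.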
MC4R antagonist = MC4R antagonists of cAMP signaling, primary screen, cell-based, TR-FRET, antagonist arm of biased-ligand search; MC4R-expressing cells, MTII-stimulated cAMP, LANCE TR-FRET; hit rate 0.48% among 360,000; inhibition, % at 6.5 µM; AID 540295, 2011;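 active means inhibition above its plate's cutoff, the mean of tested wells on that plate plus 3 SD, cut at about 29% in these data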;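 further: 0% = Melanotan II alone and 100% = Melanotan II plus saturating MCL0020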
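Assay system: U2OS cells stably expressing human melanocortin 4 receptor (MC4R) / Dosing: 6.5 µM / Timing: compound 30 min, challenge 1 h, detection 1 h / Measured by: Eu-cAMP/anti-cAMP TR-FRET, emission 671 nm / Replicates: singlicate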
An asterisk follows results filed as active; . = no result given. Shown are actives, neighbours in structure and some others; about 2% of the full set was active somewhere.

SMILES	Bfl-1 A1 inh	MC4R ag barr	CHOP UPR activ	XBP1 UPR activ	MC4R antagonist
C[C@H](CO)N1C[C@H](C)[C@@H](CN(C)S(=O)(=O)c2cn(C)cn2)Oc2ncc(Br)cc2C1=O	.	2.1	.	.	12.3
CCNc1nc(NCC)nc(SCCOC(=O)Nc2ccc(Cl)cc2Cl)n1	0.4	8.9*	1.1	1.7	25.6
CCC(=O)NCc1cc(-c2nn(C)c(=O)c3ccccc23)ccc1C	0.8	-0.6	1.3	1.6	6.2
C[C@@H](C[C@@H](O)[C@H](O)C(C)(C)O)[C@@H]1CC[C@]2(C)C3=CC[C@H]4C(C)(C)C(=O)CC[C@]4(C)[C@H]3CC[C@@]12C	0.6	9.4*	5.0	6.6	3.9
COc1cc([N+](=O)[O-])cc(/C=N/NC(=O)c2ccc(C)nc2)c1O	-4.6	-1.6	-0.9	-1.9	-6.7
COc1ccc(/C=N/NC(=O)COc2ccc(Cl)cc2Cl)cc1Cn1nc(C)cc1C	0.8	18.4*	-0.6	-0.8	-2.8
CCc1nc2c(OCc3ccc(F)c(F)c3)cccn2c1N(C)C(=O)c1ccncc1	.	0.0	.	.	13.2
Cc1cccc(OCC(=O)Nc2nonc2NC(=O)COc2cccc(C)c2)c1	-1.2	0.2	0.6	2.6	3.2
CC(C)(C)c1ccc(C(=O)Cn2nc(C(=O)O)c3ccccc3c2=O)cc1	0.2	8.7*	1.1	-1.1	0.9
CCn1nc(C(=O)Nc2ccc(C)c(C)c2)c(Cl)c1Cl	-0.4	8.7*	6.7	6.2	3.1
CCOC(=O)C(=O)N(C)c1c(CC)nc2c(OCc3ccc(OC)cc3)cccn12	.	-1.2	.	.	9.2
C#CCOCCOCCOCCNc1nc(N2CCN(C(=O)CCCCCCCCCCNC(=O)Cn3cc(C[C@@H](C)O)nn3)CC2)nc(N2CCN(C(=O)CCCCCCCCCCNC(=O)[C@H](CCCCN)n3cc(C[C@@H](C)CC)nn3)CC2)n1	0.4	1.2	0.5	5.4	31.8*
O=C(COC(=O)/C=C/c1cccc(Cl)c1Cl)Nc1ccc2[nH]c(=O)[nH]c2c1	15.6*	3.3	-2.0	-0.7	13.4
COc1ccc(NC(=O)c2ccc(-c3ccc(OC)cc3)s2)cc1	-0.4	8.5*	5.5	2.2	-8.1
COCOCCn1cc(CN2CCS(=O)(=O)N(Cc3ccc(-c4ccncc4)cc3)C(CC(C)C)C2=O)nn1 (centres undefined)	.	-0.5	.	.	7.3
O=C1NC(c2ccccc2)=C(c2nc3ccccc3s2)C(c2ccc(O)cc2)N1 (centres undefined)	-1.2	63.1*	1.6	2.2	18.2
COc1ccc(CCNC(=O)/C=C\c2ccccc2)cc1OC	0.0	-2.7	0.8	-0.6	1.1
O=c1oc(-c2ccccc2)cc(Cl)c1Cl	0.1	-0.7	57.5*	1.9	24.8
COC(=O)c1sc(NC(=O)COc2cccc3ccccc23)nc1C	0.6	8.4*	-1.4	2.6	-2.9
Cc1cccc(CS(=O)(=O)c2ncc(Cl)c(C(=O)Nc3c(C)cccc3C)n2)c1	.	-5.9	26.4	-2.1	27.5
COC(=O)c1sc(NC(=O)CSc2nnnn2-c2cccc(OC)c2)nc1C	0.2	8.7*	-2.4	-1.9	3.5
CC(C)(C)NC(=O)CSc1nc(-c2ccccc2)c(-c2ccccc2)[nH]1	-0.2	8.8*	0.3	2.1	13.7
Cc1ccc(C(=O)c2oc3ccccc3c2NC(=O)c2cc(-c3cc(C)ccc3O)n[nH]2)cc1	-0.8	2.0	10.1	60.4*	2.7
COc1ccc(C(C)=O)cc1COC(=O)c1cccnc1Cl	-1.1	-1.9	-2.4	-0.5	-1.6
O=C(N/N=C/c1ccc(Cl)cc1Cl)Nc1ccccc1	-0.9	16.0*	3.8	3.1	-4.4
CN(CC(=O)Nc1ccc(Cl)cc1)C(=O)CN1C(=O)C2CCCCC2C1=O (centres undefined)	.	-1.0	.	.	3.8
CCc1nc2c(OCc3ccccc3C)cccn2c1N(C)C(=O)C1CC1	.	-0.5	.	.	0.4
O=C(/C=C/c1cc([N+](=O)[O-])ccc1OC(F)F)Nc1ccc(OC(F)F)cc1	-1.1	-1.2	-1.2	-1.0	12.6
O=C(Nc1ccc(Oc2c(F)c(F)c(F)c(F)c2F)cc1)OC1CCN2Cc3ccccc3N=C12 (centres undefined)	-0.1	9.3*	5.5	9.1	27.5
